Reference: paper PMC7717620 (Nucleosides, nucleotides & nucleic acids, 2019)
“Also recorded” adds a separate entry of the source.

Columns and labels:
[1] = tested on: primary monkey hepatocytes; test: intracellular metabolism in primary monkey hepatocytes; type: in vitro ADME; details: 50 μM, 4 h
[2] = tested on: primary human hepatocytes; test: intracellular metabolism in primary human hepatocytes; type: in vitro ADME; details: 50 μM, 4 h
[3] = tested on: monkey heart and kidney; details: three weeks post a three-week dosing (week 6); cited from earlier work
[4] = tested on: human cardiomyocytes; test: cellular accumulation and metabolism in human cardiomyocytes; type: in vitro ADME; details: 10 μM
[5] = tested on: primary dog hepatocytes; test: intracellular metabolism in primary dog hepatocytes; type: in vitro ADME; details: 50 μM, 4 h
[6] = tested on: HepG2 cells; test: intracellular metabolism in HepG2 cells; type: in vitro ADME, human; details: HepG2, 50 μM, 4 h
[7] = tested on: patients; details: of the 34 patients treated, phase IIb; cited from earlier work
[8] = tested on: human cardiomyocytes; test: recording of human cardiomyocyte beating patterns; type: cell-based
[9] = tested on: Huh-7 cells; test: intracellular metabolism in Huh-7 cells; type: in vitro ADME, human; details: Huh-7, 50 μM, 4 h
[10] = tested on: primary rat hepatocytes; test: intracellular metabolism in primary rat hepatocytes; type: in vitro ADME; details: 50 μM, 4 h
[11] = tested on: primary mouse hepatocytes; test: intracellular metabolism in primary mouse hepatocytes; type: in vitro ADME; details: 50 μM, 4 h
[12] = tested on: HepG2 cells; details: up to 50 μM; cited from earlier work
[13] = tested on: various cell lines; details: up to 100 μM; cited from earlier work
[14] = tested on: HCV genotype 1 b RNA replication; test: subgenomic HCV replicon system, inhibition of HCV RNA replication in Huh-7 cells; type: cell-based, hepatitis C virus; details: HCV genotype 1 b subgenomic replicon
How it was run: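 HCV genotype 1b subgenomic replicon in Huh-7 cells. HCV RNA and cellular ribosomal RNA were extracted and amplified, so replication and cytotoxicity were read in the same cells.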

[15] = single dose escalation and seven day repeat dosing in dogs; details: dog, in vivo
[16] = single dose escalation and seven day repeat dosing in rats; details: rat, in vivo

In the case of `COc1nc(N)nc2c1ncn2[C@@H]1O[C@H](COP(=O)(N[C@@H](C)C(=O)OCC(C)(C)C)Oc2cccc3ccccc23)[C@@H](O)[C@@]1(C)O` (stereo partly drawn) [BMS-986094, Neopentyl ((((2R,3R,4R,5R)-5-(2-amino-6-methoxy-9H-purin-9-yl)-3,4-dihydroxy-4-methyltetrahydrofuran-2-yl)methoxy)(naphthalen-1-yloxy)phosphoryl)-L-alaninate], the “Intracellular concentration: Prodrugs” value [1] is given as 150 ± 19 pmol/10^6 cells, the “Intracellular concentration: Prodrugs” value [2] is given as 4,100 ± 569 pmol/10^6 cells and the “levels of 2’-C-Me-GTP in the heart and kidney” value [3] is given as 2,610–4,280 ng/mL. The “Intracellular concentration in human cardiomyocytes: NTP (triphosphate of N)” value ([4]; 4 h) was “BLOQ”, the “Intracellular concentration in human cardiomyocytes: Prodrugs” value ([4]; 4 h) was 800 ± 118 pmol/10^6 cells and the “Intracellular concentration in human cardiomyocytes: NTP (triphosphate of N)” value ([4]; 8 h) was “BLOQ”. For the same molecule, the “Intracellular concentration in human cardiomyocytes: Prodrugs” value ([4]; 8 h) was 810 ± 80 pmol/10^6 cells, the “level of intact prodrug, fold higher than DAPN-PD” value ([4]; human cardiomyocytes, 4 h) was 11 fold and the “level of intact prodrug, fold higher than IDX-184” value ([4]; human cardiomyocytes, 4 h) was 37 fold. The “Intracellular concentration: Prodrugs” value [5] was 2,200 ± 68 pmol/10^6 cells, the “Intracellular concentration: Prodrugs” value [6] was 2,400 ± 9 pmol/10^6 cells and the “parent prodrug level, times the level observed for DAPN-PD” value [6] was 6 times. The “parent prodrug level, times the level observed for IDX-184” value [6] was 110 times, the deaths [7] was “one death” and the “patients with some evidence of cardiac dysfunction” value [7] was 14. The “Beating rate of human cardiomyocytes” value ([8]; 2 μM, 2 h) was 31.0 ± 0 beats/minute, the “Beating rate of human cardiomyocytes” value ([8]; 2 μM, 4 h) was 30.5 ± 0.7 beats/minute and the “Beating rate of human cardiomyocytes” value ([8]; 2 μM, 8 h) was 34.5 ± 0.7 beats/minute. For the same molecule, the “Beating rate of human cardiomyocytes” value ([8]; 2 μM, 12 h) was 36.0 ± 0 beats/minute, the “Beating rate of human cardiomyocytes” value ([8]; 2 μM, 24 h) was 32.5 ± 0.7 beats/minute and the “Beating rate of human cardiomyocytes” value ([8]; 2 μM, 48 h) was 26.5 ± 0.7 beats/minute. For the same molecule, the “change in beating rate or rhythm of cardiomyocytes (observation)” value (shortened to “change in beating rate or rhythm”) ([8]; 2 μM, up to 48 h) was “no clear change in beating rate or rhythm”, the “Beating rate of human cardiomyocytes” value ([8]; 10 μM, 2 h) was 31.0 ± 0 beats/minute and the “Beating rate of human cardiomyocytes” value ([8]; 10 μM, 4 h) was 31.0 ± 0 beats/minute. For the same molecule, the “Beating rate of human cardiomyocytes” value ([8]; 10 μM, 8 h) was 35.0 ± 0 beats/minute, the “Beating rate of human cardiomyocytes” value ([8]; 10 μM, 12 h) was 36.0 ± 0 beats/minute and the “Beating rate of human cardiomyocytes” value ([8]; 10 μM, 24 h) was 34.5 ± 0.7 beats/minute. The “Beating rate of human cardiomyocytes” value ([8]; 10 μM, 48 h) was 35.5 ± 2.1 beats/minute, the “change in beating rate or rhythm” value ([8]; 10 μM, up to 48 h) was “changes to both beat rate and rhythm were noted; also recorded: higher beating rates were observed starting from 12 h” and the “time until cardiomyocytes stopped beating” value ([8]; 50 μM) was at most 2 h. For the same molecule, the “Beating rate of human cardiomyocytes” value ([8]; 50 μM, 2 h) was 0 ± 0 beats/minute, the “Beating rate of human cardiomyocytes” value ([8]; 50 μM, 4 h) was 0 ± 0 beats/minute and the “Beating rate of human cardiomyocytes” value ([8]; 50 μM, 8 h) was 0 ± 0 beats/minute. For the same molecule, the “Beating rate of human cardiomyocytes” value ([8]; 50 μM, 12 h) was 32.0 beats/minute, the “Beating rate of human cardiomyocytes” value ([8]; 50 μM, 24 h) was 34.0 ± 0 beats/minute and the “Beating rate of human cardiomyocytes” value ([8]; 50 μM, 48 h) was 0 ± 0 beats/minute. The “rhythm of cardiomyocytes (observation)” value ([8]; 50 μM, beating resumed briefly at 12 and 24 h) was “very unstable rhythm”, the “Intracellular concentration: Prodrugs” value [9] was 2,900 ± 358 pmol/10^6 cells and the “parent prodrug level, times the level observed for DAPN-PD” value [9] was 17 times. The “parent prodrug level, times the level observed for IDX-184” value [9] was 260 times, the “Intracellular concentration: Prodrugs” value [10] was 52 pmol/10^6 cells and the “Intracellular concentration: NTP (triphosphate of N)” value [11] was “undetectable and BLOQ”. For the same molecule, the “Intracellular concentration: Prodrugs” value [11] was 880 ± 135 pmol/10^6 cells.
For `CC(C)OC(=O)CCc1ccccc1OP(=O)(N[C@@H](C)C(=O)OC(C)C)OC[C@H]1O[C@@H](n2cnc3c(N)nc(N)nc32)[C@](C)(O)[C@@H]1O` (stereo partly drawn) [DAPN-PD, Isopropyl 3-(2-(((((2R,3R,4R,5R)-5-(2,6-diamino-9H-purin-9-yl)-3,4-dihydroxy-4-methyltetrahydrofuran-2-yl)methoxy)(((S)-1-isopropoxy-1-oxopropan-2-yl)amino)phosphoryl)oxy)phenyl)propanoate], the “Intracellular concentration: Prodrugs” value [1] is given as 160 ± 4 pmol/10^6 cells, the “mitochondrial toxicity or increase in lactic acid levels” value [12] is given as “no mitochondrial toxicity or increase in lactic acid levels” and the “Intracellular concentration: Prodrugs” value [2] is given as 70 ± 6 pmol/10^6 cells. For the same molecule, the “in vitro cytotoxicity in various cell lines” value [13] was “no in vitro cytotoxicity”, the “Intracellular concentration in human cardiomyocytes: Prodrugs” value ([4]; 4 h) was 70 ± 3 pmol/10^6 cells and the “Intracellular concentration in human cardiomyocytes: Prodrugs” value ([4]; 8 h) was 51 ± 1 pmol/10^6 cells. The “intact prodrug level, times lower than BMS-986094” value ([4]; human cardiomyocytes, 8 h) was 16 times, the “Intracellular concentration: Prodrugs” value [5] was 6.3 ± 1.5 pmol/10^6 cells and the “Intracellular concentration: Prodrugs” value [6] was 390 ± 33 pmol/10^6 cells. For the same molecule, the “Replicon Huh-7 EC50” value [14] was “sub-micromolar”, the “Beating rate of human cardiomyocytes” value ([8]; 2 μM, 2 h) was 33.5 ± 0.7 beats/minute and the “Beating rate of human cardiomyocytes” value ([8]; 2 μM, 4 h) was 34.0 ± 0 beats/minute. The “Beating rate of human cardiomyocytes” value ([8]; 2 μM, 8 h) was 37.0 ± 0 beats/minute, the “Beating rate of human cardiomyocytes” value ([8]; 2 μM, 12 h) was 36.0 ± 0 beats/minute and the “Beating rate of human cardiomyocytes” value ([8]; 2 μM, 24 h) was 34.0 ± 1.4 beats/minute. The “Beating rate of human cardiomyocytes” value ([8]; 2 μM, 48 h) was 27.5 ± 0.7 beats/minute, the “change in beating rate or rhythm” value ([8]; 2 μM, up to 48 h) was “did not observe beating changes” and the “Beating rate of human cardiomyocytes” value ([8]; 10 μM, 2 h) was 24.5 ± 0.7 beats/minute. For the same molecule, the “Beating rate of human cardiomyocytes” value ([8]; 10 μM, 4 h) was 23.5 ± 0.7 beats/minute, the “Beating rate of human cardiomyocytes” value ([8]; 10 μM, 8 h) was 26.0 ± 1.4 beats/minute and the “Beating rate of human cardiomyocytes” value ([8]; 10 μM, 12 h) was 25.5 ± 0.7 beats/minute. The “Beating rate of human cardiomyocytes” value ([8]; 10 μM, 24 h) was 25.5 ± 0.7 beats/minute, the “Beating rate of human cardiomyocytes” value ([8]; 10 μM, 48 h) was 25.5 ± 0.7 beats/minute and the “change in beating rate or rhythm” value ([8]; 10 μM, up to 48 h) was “changes to both beat rate and rhythm were noted; also recorded: caused the beat rate to decrease”. The “Beating rate of human cardiomyocytes” value ([8]; 50 μM, 2 h) was 21.5 ± 0.7 beats/minute, the “Beating rate of human cardiomyocytes” value ([8]; 50 μM, 4 h) was 21.0 ± 0 beats/minute and the “Beating rate of human cardiomyocytes” value ([8]; 50 μM, 8 h) was 22.0 ± 0 beats/minute. The “Beating rate of human cardiomyocytes” value ([8]; 50 μM, 12 h) was 21.0 ± 0 beats/minute, the “Beating rate of human cardiomyocytes” value ([8]; 50 μM, 24 h) was 19.0 ± 0 beats/minute and the “Beating rate of human cardiomyocytes” value ([8]; 50 μM, 48 h) was 17.0 ± 0 beats/minute. For the same molecule, the “rhythm of cardiomyocytes (observation)” value ([8]; 10 and 50 μM) was “altered and irregular”, the “change in beating rate of cardiomyocytes (observation)” value ([8]; 10 and 50 μM, up to 48 h) was “the beating rate dropped within 2 h then remained at a reduced rate out to 48 h” and the NOAEL at 7 day [15] was under 40 mg/kg/day. The NOAEL at 7 day [16] was under 40 mg/kg/day, the “Intracellular concentration: Prodrugs” value [9] was 170 ± 4 pmol/10^6 cells and the “Intracellular concentration: Prodrugs” value [10] was 0.90 ± 0.50 pmol/10^6 cells. For the same molecule, the “Intracellular concentration: 2’-C-Me-G” value [11] was “BLOQ” and the “Intracellular concentration: Prodrugs” value [11] was 13 ± 1 pmol/10^6 cells.
